One block for each molecule: values may come before it.
Legend:
[1] = molecular target: T1, methyl‐13C‐Met‐labeled VEGF (Homo sapiens, UniProt P15692); experiment: Protein-observed CSP with methyl‐13C‐Met‐labeled VEGF; type: binding
T1 sequence (P15692 217-315): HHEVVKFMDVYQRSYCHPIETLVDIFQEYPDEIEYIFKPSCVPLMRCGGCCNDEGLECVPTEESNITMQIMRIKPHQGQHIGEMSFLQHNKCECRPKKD
In short: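 Methyl‑13C‑Met‑labeled VEGF at 30 μM in 25 mM sodium phosphate pH 7.0, 50 mM NaCl, 10% D2O, usually at 45 °C. 1H–13C HSQC used 256×96 points with 8 scans per increment. 13C‑decoupled‑13C‑filtered 1D 1H spectra used 2048 points and 128 scans. KD came from ligand‑titration chemical shift perturbations.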

[2] = test system: VEGF (v107 / receptor binding site); experiment: STD competition assay with peptide v107; conditions: 1 mM baicalin, 10 μM VEGF, 298 K, 50 and 100 μM v107
VEGF11−109 (VEGF) = experiment: STD and WaterLOGSY ligand-observed NMR binding experiments; conditions: STD, 1 mM baicalin, 10 μM VEGF, 298 K
In short: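 Ligand‑observed STD and WaterLOGSY were run with 10 μM VEGF and 0.5 or 1 mM test compound in 25 mM sodium phosphate pH 7.0, 50 mM NaCl, […], at 37, 25 or 5 °C on 600/500 MHz spectrometers. On‑resonance saturation targeted the aliphatic protein region (STD) or the water signal (WaterLOGSY). Binding was judged from ligand STD/WaterLOGSY signals.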

Methionine perturbations on 13C‐filtered‐13C‐decoupled 1H NMR spectra of VEGF ([1]; baicalin‐related flavonoids of Figure 7 a): induced methionine perturbations
Molecule: O=c1c(O[C@@H]2O[C@H](CO)[C@@H](O)[C@H](O)[C@H]2O)c(-c2ccc(O)c(O)c2)oc2cc(O)cc(O)c12 [quercetin‐3‐β‐glucoside]

VEGF binding affinity from titration experiments ([1]; CSP titration, methyl‐13C‐Met‐labeled VEGF): low‐millimolar range
Molecule: &D‐Pro‐Trp‐Glu‐D‐Pro‐Trp‐Glu& (head to tail)

Binding of isolated compound to VEGF (VEGF11−109 (VEGF)): able to bind VEGF
Molecule: O=C(O)[C@H]1O[C@@H](Oc2cc3oc(-c4ccccc4)cc(=O)c3c(O)c2O)[C@H](O)[C@@H](O)[C@@H]1O [baicalin]
STD competition with v107 (reduction of ligand STD signals) [2]: baicalin and v107 compete for the same binding site

Reference: article PMC5063151 (Chemmedchem, 2015)
